Key:
[1] = species: Bos taurus; experiment: Selectivity index, ratio of IC50 for bovine brain mitochondria MAO-B to IC50 for bovine brain mitochondria MAO-A
In short: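 Bovine brain mitochondria (6 mg/mL suspension) in 0.25 M phosphate buffer, pH 7.4, were used with 0.1 mM clorgyline or L-deprenyl to isolate MAO-A or MAO-B. Compounds at five concentrations in propylene glycol were preincubated for 20 min, then 2.5 mM kynuramine was added for 60 min at 37 °C. The reaction was stopped with perchloric acid, made alkaline with NaOH and read fluorimetrically in duplicate. IC50 was reported, and SI = MAO-B IC50 / MAO-A IC50.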

[2] = molecular target: T1, Amine oxidase [flavin-containing] B (Bos taurus, UniProt P56560); experiment: Inhibition of bovine brain mitochondria MAO-B by spectrofluorimetry
T1 sequence (P56560 whole entry): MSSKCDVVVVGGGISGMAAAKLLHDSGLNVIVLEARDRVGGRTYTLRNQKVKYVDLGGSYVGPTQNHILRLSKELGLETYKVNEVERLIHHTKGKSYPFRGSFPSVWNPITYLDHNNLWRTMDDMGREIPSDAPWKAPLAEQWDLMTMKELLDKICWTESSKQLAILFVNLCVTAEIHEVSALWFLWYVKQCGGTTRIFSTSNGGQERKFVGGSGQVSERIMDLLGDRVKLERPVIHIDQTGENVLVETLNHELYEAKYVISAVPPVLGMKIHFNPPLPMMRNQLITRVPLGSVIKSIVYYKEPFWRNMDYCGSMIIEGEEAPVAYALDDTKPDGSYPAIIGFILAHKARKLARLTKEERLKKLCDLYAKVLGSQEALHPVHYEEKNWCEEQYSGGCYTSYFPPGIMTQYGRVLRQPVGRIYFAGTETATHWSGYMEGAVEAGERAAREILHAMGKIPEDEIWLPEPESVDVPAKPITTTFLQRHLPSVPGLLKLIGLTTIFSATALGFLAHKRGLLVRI

[3] = molecular target: T2, Amine oxidase [flavin-containing] A (Bos taurus, UniProt P21398); experiment: Inhibition of bovine brain mitochondria MAO-A by spectrofluorimetry
T2 sequence (P21398 whole entry): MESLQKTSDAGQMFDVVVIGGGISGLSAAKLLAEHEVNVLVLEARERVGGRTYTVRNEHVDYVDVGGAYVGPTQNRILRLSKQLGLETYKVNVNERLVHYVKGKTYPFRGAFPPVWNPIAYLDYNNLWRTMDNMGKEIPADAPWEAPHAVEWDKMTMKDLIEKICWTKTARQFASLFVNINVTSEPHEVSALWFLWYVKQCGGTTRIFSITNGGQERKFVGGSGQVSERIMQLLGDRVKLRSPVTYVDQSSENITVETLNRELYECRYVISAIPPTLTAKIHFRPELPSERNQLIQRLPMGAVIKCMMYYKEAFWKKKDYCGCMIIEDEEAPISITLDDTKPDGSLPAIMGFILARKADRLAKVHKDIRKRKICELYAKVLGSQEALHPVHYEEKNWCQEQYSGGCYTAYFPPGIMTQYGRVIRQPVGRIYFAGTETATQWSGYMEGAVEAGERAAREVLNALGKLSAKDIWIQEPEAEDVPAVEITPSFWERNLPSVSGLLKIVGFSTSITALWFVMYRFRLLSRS

[4] = system: Brain; experiment: Drug distribution in Sprague-Dawley rat brain measured per gram at 20 mg/kg, iv; format: ADME, organism-based; set-up: dose 20 mg/kg, route intravenous; conditions: in vivo
In short: (§1)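 Female Sprague Dawley rats (65–70 g, 3 per group) were anesthetized with urethane and given 20 mg/kg in DMSO (25 mg/mL) via the external jugular vein. At 5, 15, 30, 45, 60 and 75 min, eyeball blood was taken into acetonitrile. Brains were removed, washed, homogenized in water plus 5% DMSO/acetonitrile and centrifuged at 4000 rpm for 10 min. Supernatants were analysed by HPLC, with DMSO-injected controls.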

[5] = Shelf-life stability of the compound in phosphate buffer at pH 7.4 assessed as half life by reverse-phase HPLC analysis; format: physicochemical
In short: (§2)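 1 mL of freshly prepared 2 × 10^-4 M methanolic solution (stock) was added to 5 mL of 0.2 M phosphate buffer, pH 5.8 or 7.4, at about 37 °C. Tubes were kept in the dark for 3 days and sampled at 5, 180, 1880 and 2440 min for reverse-phase HPLC. The rate constant came from linear regression of ln peak area against time, and t1/2 was derived from it.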

[6] = Shelf-life stability of the compound in phosphate buffer at pH 5.8 assessed as apparent pseudo first order rate constant of disappearance by reverse-phase HPLC analysis; format: physicochemical; in short: as §2
[7] = system: Blood; experiment: Drug metabolism in Sprague-Dawley rat blood assessed as 2-(isoquinolinium-2-yl)-3-oxo-3-(phenethylamino)propanoate measured during first 15 mins at 20 mg/kg, iv; format: ADME, organism-based; set-up: dose 20 mg/kg, route intravenous; conditions: in vivo, 0.25 h; in short: as §1
[8] = Shelf-life stability of the compound in phosphate buffer at pH 5.8 assessed as half life by reverse-phase HPLC analysis; format: physicochemical; in short: as §2
[9] = Stability of the compound in 80% mouse plasma assessed as half life by reverse-phase HPLC analysis; format: ADME, cell-free
In short: (§3)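 Heparinized mouse blood was spun at 4000 rpm for 20 min, and the plasma was diluted to 80% with 0.2 M phosphate buffer, pH 7.4, then prewarmed at 37 °C. Methanolic compound solution (2 × 10^-4 M stock) was added and the mix held at 37 °C. Samples were taken at 5–240 min, quenched in ice-cold methanol, frozen, centrifuged and run on HPLC. Rate came from ln peak area versus time (n = 5), and t1/2 was derived.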

[10] = system: Brain; experiment: Drug metabolism in Sprague-Dawley rat brain assessed as 2-(isoquinolin-2(1H)-yl)-3-oxo-3-(phenethylamino)propanoate at 20 mg/kg, iv; format: ADME, organism-based; set-up: dose 20 mg/kg, route intravenous; conditions: in vivo; in short: as §1
[11] = Stability of the compound in 20% rabbit brain homogenate assessed as half life by reverse-phase HPLC analysis; format: ADME, tissue-based, Oryctolagus cuniculus
In short: (§4)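 Rabbit brains were homogenized in 4 volumes of ice-cold isotonic 0.2 M phosphate buffer, pH 7.4, giving a 20% homogenate that was equilibrated at 37 °C. Methanolic compound solution (2 × 10^-4 M stock) was added and the mix held at 37 °C. Samples were taken at 5, 60, 120, 180 and 240 min, quenched in ice-cold methanol, frozen, centrifuged and run on HPLC. The pseudo first order rate came from ln peak area versus time (n = 5), and t1/2 was derived.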

[12] = Chemical stability of the compound in 30% aqueous hydrogen peroxide assessed as half life by reverse-phase HPLC analysis; format: physicochemical
In short: (§5)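 Reagents were 10% methanolic silver nitrate or 30% aqueous hydrogen peroxide. The compound and its metabolites were measured by a validated reverse-phase HPLC method. Pseudo first order disappearance was fitted by linear regression of ln peak area against time, and t1/2 was derived from the rate constant.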

[13] = Shelf-life stability of the compound in phosphate buffer at pH 7.4 assessed as apparent pseudo first order rate constant of disappearance by reverse-phase HPLC analysis; format: physicochemical; in short: as §2
[14] = Chemical stability of the compound in 30% aqueous hydrogen peroxide assessed as apparent pseudo first order rate constant of disappearance by reverse-phase HPLC analysis; format: physicochemical; conditions: buffer; in short: as §5
[15] = system: Brain; experiment: Drug metabolism in Sprague-Dawley rat brain assessed as 2-(isoquinolinium-2-yl)-3-oxo-3-(phenethylamino)propanoate at 20 mg/kg, iv; format: ADME, organism-based; set-up: dose 20 mg/kg, route intravenous; conditions: in vivo; in short: as §1
[16] = system: Plasma; experiment: Stability of the compound in 80% mouse plasma assessed as apparent pseudo first order rate constant of disappearance by reverse-phase HPLC analysis; format: ADME, cell-free; in short: as §3
[17] = system: Brain; experiment: Stability of the compound in 20% rabbit brain homogenate assessed as apparent pseudo first order rate constant of disappearance by reverse-phase HPLC analysis; format: ADME, tissue-based, Oryctolagus cuniculus; in short: as §4
[18] = Chemical stability of the compound in 10% methanolic silver nitrate assessed as apparent pseudo first order rate constant of disappearance by reverse-phase HPLC analysis; format: physicochemical; in short: as §5
[19] = Chemical stability of the compound in 10% methanolic silver nitrate assessed as half life by reverse-phase HPLC analysis; format: physicochemical; in short: as §5

N/N=C/c1ccc([N+](=O)[O-])cc1
Selectivity Index [1]: 9500 | IC50 [2]: 380 µM | IC50 [3]: 0.049 µM

CCOC(=O)C(C(=O)N/N=C/c1ccc([N+](=O)[O-])cc1)[n+]1ccc2ccccc2c1 (stereo unspecified)
Selectivity Index [1]: 1.94e+06 | IC50 [2]: 7400 µM | IC50 [3]: 0.0038 µM

N/N=C/c1ccc(Cl)cc1
Selectivity Index [1]: 1.89e+06 | IC50 [2]: 7400 µM | IC50 [3]: 0.0039 µM

CCOC(=O)C(C(=O)NCCc1ccccc1)[n+]1ccc2ccccc2c1 (stereo unspecified)
Selectivity Index [1]: 12400 | IC50 [2]: 77 µM | IC50 [3]: 0.0062 µM

CCOC(=O)C(C(=O)N/N=C/c1ccc(Cl)cc1)[n+]1ccc2ccccc2c1 (stereo unspecified)
Selectivity Index [1]: 5400 | IC50 [2]: 360 µM | IC50 [3]: 0.066 µM

CCOC(=O)C(C(=O)NCCc1ccccc1)N1C=Cc2ccccc2C1 (stereo unspecified)
Drug uptake [4]: 145.1 µg/g | half-life [5]: 10.1 h | K [6]: 0.000561 min⁻¹ | Drug metabolism [7]: metabolite_detected | half-life [8]: 20.6 h | half-life [9]: 1.7 h | Drug metabolism [10]: metabolite_detected | half-life [11]: 3.02 h | half-life [12]: 0.637 h | K [13]: 0.00114 min⁻¹ | K [14]: 0.0181 min⁻¹ | Drug metabolism [15]: metabolite_detected | K [16]: 6.81 ×10⁻³ /min | K [17]: 3.82 ×10⁻³ /min | K [18]: 0.0217 min⁻¹ | half-life [19]: 0.532 h
